According to ChEMBL document CHEMBL1240456, “Synthesis and antimicrobial activity of some new thiazole, thiophene and pyrazole derivatives containing benzothiazole moiety” (2010):
In brackets after ≈: the same amount, converted by molar mass.

Columns and labels:
Format in all cases: functional
Streptococcus pyogenes [1] = assay: Antimicrobial activity against Streptococcus pyogenes ATCC 19615 after 24 hrs by agar diffusion assay
Outline: (§1)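 Filter-paper disks (5 mm) loaded with test solution at 1 mg/mL in DMF, placed on agar seeded with the bacterium, in triplicate. DMF alone served as control. Plates incubated at 37 °C for 24 h. Read-out is the mean diameter of the inhibition zone in mm.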

Pseudomonas fluorescens [2] = assay: Antimicrobial activity against Pseudomonas fluorescens S 97 after 24 hrs by microdilution assay; details: S 97, 24 h
Outline: (§2)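 Broth microdilution in Müller-Hinton broth, run only for compounds giving zones >12 mm. Stock at 1000 µg/mL in DMF, then twofold dilutions of 500 down to 3.125 µg/mL. Wells inoculated with 10^6 CFU/mL.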

Pseudomonas fluorescens [3] = assay: Antimicrobial activity against Pseudomonas fluorescens S 97 after 24 hrs by agar diffusion assay; outline: as §1
Fusarium oxysporum [4] = assay: Antimicrobial activity against Fusarium oxysporum after 48 hrs by microdilution assay
Outline: (§3)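 Broth microdilution in Sabouraud liquid medium, run only for compounds giving zones >12 mm. Stock at 1000 µg/mL in DMF, then twofold dilutions of 500 down to 3.125 µg/mL. Wells inoculated with 10^6 CFU/mL.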

Fusarium oxysporum [5] = assay: Antimicrobial activity against Fusarium oxysporum after 48 hrs by agar diffusion assay
Staphylococcus aureus [6] = assay: Antimicrobial activity against Staphylococcus aureus ATCC 25923 after 24 hrs by agar diffusion assay; outline: as §1
Pseudomonas [7] = assay: Antimicrobial activity against Pseudomonas phaseolicola GSPB 2828 after 24 hrs by microdilution assay; details: GSPB 2828, 24 h; outline: as §2
Aspergillus fumigatus [8] = assay: Antimicrobial activity against Aspergillus fumigatus after 48 hrs by microdilution assay; outline: as §3
Streptococcus pyogenes [9] = assay: Antimicrobial activity against Streptococcus pyogenes ATCC 19615 after 24 hrs by microdilution assay; details: ATCC 19615, 24 h; outline: as §2
Pseudomonas [10] = assay: Antimicrobial activity against Pseudomonas phaseolicola GSPB 2828 after 24 hrs by agar diffusion assay; outline: as §1
Aspergillus fumigatus [11] = assay: Antimicrobial activity against Aspergillus fumigatus after 48 hrs by agar diffusion assay
Staphylococcus aureus [12] = assay: Antimicrobial activity against Staphylococcus aureus ATCC 25923 after 24 hrs by microdilution assay; details: ATCC 25923, 24 h; outline: as §2

MIC (Pseudomonas fluorescens [2]) | MIC (Fusarium oxysporum [4]) | MIC (Pseudomonas [7]) | MIC (Aspergillus fumigatus [8]) | MIC (Streptococcus pyogenes [9]) | MIC (Staphylococcus aureus [12]) | SMILES | inhibition zone (IZ) (Streptococcus pyogenes [1]) | inhibition zone (IZ) (Pseudomonas fluorescens [3]) | inhibition zone (IZ) (Fusarium oxysporum [5]) | inhibition zone (IZ) (Staphylococcus aureus [6]) | inhibition zone (IZ) (Pseudomonas [10]) | inhibition zone (IZ) (Aspergillus fumigatus [11])
6.25 µg/mL (≈ 21.5 µM) | 100 µg/mL (≈ 343 µM) | 100 µg/mL (≈ 343 µM) | 50 µg/mL (≈ 172 µM) | 25 µg/mL (≈ 85.8 µM) | 25 µg/mL (≈ 85.8 µM) | O=C1CSC(CC(=O)Nc2nc3ccccc3s2)=N1 | 25 mm | 37 mm | 16 mm | 26 mm | 14 mm | 20 mm
100 µg/mL (≈ 255 µM) | 100 µg/mL (≈ 255 µM) | 100 µg/mL (≈ 255 µM) | 50 µg/mL (≈ 127 µM) | 100 µg/mL (≈ 255 µM) | 100 µg/mL (≈ 255 µM) | N#C/C(C(=O)Nc1nc2ccccc2s1)=C1\SCC(=O)N1c1ccccc1 | 14 mm | 17 mm | 14 mm | 15 mm | 15 mm | 19 mm
100 µg/mL (≈ 260 µM) | 12.5 µg/mL (≈ 32.5 µM) | 50 µg/mL (≈ 130 µM) | 100 µg/mL (≈ 260 µM) | 100 µg/mL (≈ 260 µM) | 12.5 µg/mL (≈ 32.5 µM) | Nc1c(C(=O)Nc2nc3ccccc3s2)sc(=S)n1-c1ccccc1 | 14 mm | 16 mm | 31 mm | 32 mm | 20 mm | 16 mm
100 µg/mL (≈ 304 µM) | 100 µg/mL (≈ 304 µM) | 100 µg/mL (≈ 304 µM) | 50 µg/mL (≈ 152 µM) | 6.25 µg/mL (≈ 19 µM) | 6.25 µg/mL (≈ 19 µM) | Nc1sc2c(c1C(=O)Nc1nc3ccccc3s1)CCCC2 | 38 mm | 16 mm | 15 mm | 38 mm | 14 mm | 19 mm
50 µg/mL (≈ 106 µM) | 100 µg/mL (≈ 213 µM) | 50 µg/mL (≈ 106 µM) |  | 6.25 µg/mL (≈ 13.3 µM) | 6.25 µg/mL (≈ 13.3 µM) | Nc1c(C(=O)c2ccccc2)sc(Nc2ccccc2)c1C(=O)Nc1nc2ccccc2s1 | 37 mm | 20 mm | 14 mm | 38 mm | 19 mm | 
 | 100 µg/mL (≈ 228 µM) | 50 µg/mL (≈ 114 µM) | 12.5 µg/mL (≈ 28.5 µM) | 6.25 µg/mL (≈ 14.3 µM) | 3.12 µg/mL (≈ 7.13 µM) | CCOC(=O)c1sc(Nc2ccccc2)c(C(=O)Nc2nc3ccccc3s2)c1N | 38 mm |  | 14 mm | 43 mm | 19 mm | 31 mm
12.5 µg/mL (≈ 32 µM) | 25 µg/mL (≈ 64 µM) | 100 µg/mL (≈ 256 µM) | 50 µg/mL (≈ 128 µM) | 100 µg/mL (≈ 256 µM) | 100 µg/mL (≈ 256 µM) | Cc1cc(C)c2c(n1)[nH]n1c(=N)c(C(=O)Nc3nc4ccccc4s3)nnc21 | 15 mm | 32 mm | 26 mm | 14 mm | 15 mm | 19 mm
50 µg/mL (≈ 120 µM) | 100 µg/mL (≈ 240 µM) | 25 µg/mL (≈ 60 µM) | 100 µg/mL (≈ 240 µM) | 6.25 µg/mL (≈ 15 µM) | 25 µg/mL (≈ 60 µM) | Cc1cc(O)n2nc(Nc3ccccc3)c(C(=O)Nc3nc4ccccc4s3)c2n1 | 37 mm | 19 mm | 15 mm | 25 mm | 26 mm | 14 mm

Further lines, the molecule ahead of its results:

SMILES | MIC (Pseudomonas fluorescens [2]) | MIC (Fusarium oxysporum [4]) | MIC (Pseudomonas [7]) | MIC (Aspergillus fumigatus [8]) | MIC (Streptococcus pyogenes [9]) | MIC (Staphylococcus aureus [12]) | inhibition zone (IZ) (Streptococcus pyogenes [1]) | inhibition zone (IZ) (Pseudomonas fluorescens [3]) | inhibition zone (IZ) (Fusarium oxysporum [5]) | inhibition zone (IZ) (Staphylococcus aureus [6]) | inhibition zone (IZ) (Pseudomonas [10]) | inhibition zone (IZ) (Aspergillus fumigatus [11])
O=C(Nc1nc2ccccc2s1)c1c(Nc2ccccc2)n[nH]c1/N=C\c1cn(-c2ccccc2)nc1-c1ccccc1 | 50 µg/mL (≈ 86.1 µM) | 25 µg/mL (≈ 43.1 µM) | 100 µg/mL (≈ 172 µM) | 100 µg/mL (≈ 172 µM) | 6.25 µg/mL (≈ 10.8 µM) | 3.12 µg/mL (≈ 5.38 µM) | 37 mm | 19 mm | 26 mm | 44 mm | 15 mm | 14 mm
N#C/C(C(=O)Nc1nc2ccccc2s1)=C1/SC=C(c2ccccc2)N1c1ccccc1 | 50 µg/mL (≈ 110 µM) | 100 µg/mL (≈ 221 µM) | 100 µg/mL (≈ 221 µM) | 6.25 µg/mL (≈ 13.8 µM) | 100 µg/mL (≈ 221 µM) | 50 µg/mL (≈ 110 µM) | 15 mm | 19 mm | 15 mm | 19 mm | 14 mm | 38 mm
Nc1[nH]nc(-c2cn(-c3ccccc3)nc2-c2ccccc2)c1C(=O)Nc1nc2ccccc2s1 | 50 µg/mL (≈ 105 µM) | 50 µg/mL (≈ 105 µM) | 100 µg/mL (≈ 209 µM) |  | 6.25 µg/mL (≈ 13.1 µM) | 12.5 µg/mL (≈ 26.2 µM) | 38 mm | 20 mm | 19 mm | 32 mm | 14 mm | 
O=C(Nc1nc2ccccc2s1)c1c(Nc2ccccc2)nn2c(-c3cccs3)ccnc12 | 50 µg/mL (≈ 107 µM) | 6.25 µg/mL (≈ 13.3 µM) | 100 µg/mL (≈ 213 µM) | 25 µg/mL (≈ 53.4 µM) | 100 µg/mL (≈ 213 µM) | 100 µg/mL (≈ 213 µM) | 15 mm | 18 mm | 37 mm | 14 mm | 15 mm | 26 mm
O=c1c2c(Nc3ccccc3)n[nH]c2ncn1-c1nc2ccccc2s1 | 100 µg/mL (≈ 277 µM) | 50 µg/mL (≈ 139 µM) | 6.25 µg/mL (≈ 17.3 µM) | 100 µg/mL (≈ 277 µM) | 100 µg/mL (≈ 277 µM) | 100 µg/mL (≈ 277 µM) | 15 mm | 15 mm | 19 mm | 15 mm | 38 mm | 15 mm
CC(=O)OCC1=C(C(=O)O)N2C(=O)[C@@H](NC(=O)Cc3cccs3)[C@H]2SC1 [CEPHALOTHIN] | 6.25 µg/mL (≈ 15.8 µM) |  | 6.25 µg/mL (≈ 15.8 µM) |  | 6.25 µg/mL (≈ 15.8 µM) | 6.25 µg/mL (≈ 15.8 µM) | 37 mm | 37 mm |  | 36 mm | 38 mm | 
O=C(N[C@H](CO)[C@H](O)c1ccc([N+](=O)[O-])cc1)C(Cl)Cl [CHLORAMPHENICOL] | 6.25 µg/mL (≈ 19.3 µM) |  | 6.25 µg/mL (≈ 19.3 µM) |  | 3.12 µg/mL (≈ 9.67 µM) | 3.12 µg/mL (≈ 9.67 µM) | 44 mm | 38 mm |  | 42 mm | 37 mm | 
C[C@@H]1C[C@@H]([C@H](O)CC2CC(=O)NC(=O)C2)C(=O)[C@@H](C)C1 [CYCLOHEXIMIDE] |  | 3.12 µg/mL (≈ 11.1 µM) |  | 3.12 µg/mL (≈ 11.1 µM) |  |  |  |  | 43 mm |  |  | 42 mm
